From ChEMBL document CHEMBL5131576, “Turning the Other Cheek: Influence of the cis-Tetrafluorocyclohexyl Motif on Physicochemical and Metabolic Properties” (ACS Med Chem Lett, 2022)
≈ marks a conversion by molar mass, not a printed value.

assay: Kinetic solubility of the compound; assay type: physicochemical; conditions: not given

SMILES | Kinetic_solubility | solubility kinetic [µM]
CN1CCC(c2ccc(-c3ccc(C4CCCCC4)cc3)cn2)CC1 | Soluble | 
O=C(Nc1ccc(C2CCCCC2)cc1)c1cn[nH]c1 | < 1 µM | 
O=C(CC1CCOCC1)Nc1ccc(C2CCCCC2)cc1 | < 1 µM | 
CN1CCN(C(=O)c2ccc(C3CCCCC3)cc2)CC1 | Soluble | 
CN1CCN(C(=O)c2ccc(C3CCCCC3)cc2)CC1=O | Soluble | 
c1ncc(-c2ccc(C3CCCCC3)cc2)cn1 | Soluble | 
O=C(Nc1ccc(C2CCCCC2)cc1)[C@H]1CC1(F)F | < 1 µM | 

The next lines start with the values.

Kinetic_solubility | solubility kinetic [µM] | SMILES
Soluble |  | NS(=O)(=O)c1cccc(-c2ccc(C3CCCCC3)cc2)c1
 | 136 (≈ 46.4 µg/mL) | O=C(Nc1ccc([C@H]2[C@@H](F)[C@@H](F)C[C@@H](F)[C@H]2F)cc1)c1cn[nH]c1
< 1 µM |  | O=C(Cc1cccnc1)Nc1ccc(C2CCCCC2)cc1
< 1 µM |  | O=C(COCC(F)F)Nc1ccc(C2CCCCC2)cc1
Soluble |  | O=C(c1ccc(C2CCCCC2)cc1)N1CC(O)C1

assay: Permeability across apical to basolateral side in MDCK cells pgp knock out incubated up to 180 mins by LC_MS/MS analysis; assay type: ADME, cell-based, Canis lupus familiaris; conditions: dog, read-out: permeability
How it was run: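 MDCK cells with the endogenously expressed canine MDR1 gene knocked out; transport measured in the apical-to-basolateral direction; apparent permeability reported in 10^-6 cm/s.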

SMILES | Papp A→B at 3 h [×10⁻⁶ cm/s]
CN1CCN(C(=O)c2ccc([C@H]3[C@@H](F)[C@@H](F)C[C@@H](F)[C@H]3F)cc2)CC1 | 18.6
O=C(NCC1CCOCC1)c1ccc([C@H]2[C@@H](F)[C@@H](F)C[C@@H](F)[C@H]2F)cc1 | 20.3
CN(CCC#N)C(=O)c1ccc([C@H]2[C@@H](F)[C@@H](F)C[C@@H](F)[C@H]2F)cc1 | 8.1
O=C(Cn1ccnc1)Nc1ccc(C2CCCCC2)cc1 | 11.1
O=C(c1ccc([C@H]2[C@@H](F)[C@@H](F)C[C@@H](F)[C@H]2F)cc1)N1CC(O)C1 | 6.7
N#CCC(=O)Nc1ccc([C@H]2[C@@H](F)[C@@H](F)C[C@@H](F)[C@H]2F)cc1 | 16
COCCN(C)C(=O)c1ccc(C2CCCCC2)cc1 | 9.4
CC(C(=O)Nc1ccc([C@H]2[C@@H](F)[C@@H](F)C[C@@H](F)[C@H]2F)cc1)n1cncn1 (some centres not stated) | 5.5
O=C(NCCc1cccnc1)c1ccc(C2CCCCC2)cc1 | 23
CN1CCN(C(=O)c2ccc([C@H]3[C@@H](F)[C@@H](F)C[C@@H](F)[C@H]3F)cc2)CC1=O | 4.5
CN1CCN(C(=O)c2ccc(C3CCCCC3)cc2)CC1 | 20.3
CC(=O)N1CC(C(=O)Nc2ccc([C@H]3[C@@H](F)[C@@H](F)C[C@@H](F)[C@H]3F)cc2)C1 | 0.6
O=C(NCCN1CCCC1=O)c1ccc(C2CCCCC2)cc1 | 15.5
CN(C)CCC(=O)Nc1ccc(C2CCCCC2)cc1 | 10.8
CN1CCN(C(=O)c2ccc(C3CCCCC3)cc2)CC1=O | 10.9
CN(Cc1cccnc1)C(=O)c1ccc([C@H]2[C@@H](F)[C@@H](F)C[C@@H](F)[C@H]2F)cc1 | 16.3
NC(=O)CCNC(=O)c1ccc(C2CCCCC2)cc1 | 14.7
O=C(NCC1CCOCC1)c1ccc(C2CCCCC2)cc1 | 35.9
N#CCC(=O)Nc1ccc(C2CCCCC2)cc1 | 18.6
NC(=O)CCNC(=O)c1ccc([C@H]2[C@@H](F)[C@@H](F)C[C@@H](F)[C@H]2F)cc1 | 0.4
O=C(NCCN1CCCC1=O)c1ccc([C@H]2[C@@H](F)[C@@H](F)C[C@@H](F)[C@H]2F)cc1 | 3.5
O=C(Cn1ccnc1)Nc1ccc([C@H]2[C@@H](F)[C@@H](F)C[C@@H](F)[C@H]2F)cc1 | 0.9

Results, then the molecule that gave them:

Papp A→B at 3 h [×10⁻⁶ cm/s] | SMILES
29.5 | CC(C(=O)Nc1ccc(C2CCCCC2)cc1)n1cncn1 (configuration not stated)
3.7 | CN(C)CCC(=O)Nc1ccc([C@H]2[C@@H](F)[C@@H](F)C[C@@H](F)[C@H]2F)cc1
15 | O=C(Cc1cccnc1)Nc1ccc([C@H]2[C@@H](F)[C@@H](F)C[C@@H](F)[C@H]2F)cc1
2.1 | O=C(NCc1cc[nH]n1)c1ccc([C@H]2[C@@H](F)[C@@H](F)C[C@@H](F)[C@H]2F)cc1
9.4 | COCCN(C)C(=O)c1ccc([C@H]2[C@@H](F)[C@@H](F)C[C@@H](F)[C@H]2F)cc1
19.9 | O=C(Cc1cccnc1)Nc1ccc(C2CCCCC2)cc1
12.1 | CN(Cc1cccnc1)C(=O)c1ccc(C2CCCCC2)cc1
18.1 | COCCC(=O)Nc1ccc([C@H]2[C@@H](F)[C@@H](F)C[C@@H](F)[C@H]2F)cc1
18.7 | CN(CCC#N)C(=O)c1ccc(C2CCCCC2)cc1
22.2 | COCCC(=O)Nc1ccc(C2CCCCC2)cc1
26 | O=C(c1ccc(C2CCCCC2)cc1)N1CC(O)C1
18.7 | CC(=O)N1CC(C(=O)Nc2ccc(C3CCCCC3)cc2)C1
16.7 | O=C(NCc1cc[nH]n1)c1ccc(C2CCCCC2)cc1
